According to ChEMBL document CHEMBL4257564, “Rational Design, Synthesis, and Pharmacological Characterization of Novel Ghrelin Receptor Inverse Agonists as Potential Treatment against Obesity-Related Metabolic Diseases” (J Med Chem, 2018):

Columns and labels:
[1] = Ratio of drug level in brain to plasma of rat at 3 mg/kg, iv after 2 hrs by LC-MS/MS analysis; format: ADME, organism-based; conditions: read-out: BPR
Summary of the method: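 Rats given 3 mg/kg i.v. Brain collected 2 h post-dose after CO2 euthanasia and homogenized in 5 volumes of PBS pH 7.4. Brain and plasma levels measured by LC-MS/MS; ratio taken from the 2 h concentrations.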

Mus musculus [2] = experiment: Anti-obesity activity in C57BL/6J mouse assessed as inhibition of anamorelin-induced increase in food intake by measuring cumulative food intake at 30 mg/kg, po pretreated for 10 mins followed by anamorelin addition and measured after 24 hrs post dose (reference value: 8.31 +/- 0.2 g)
[3] = target: T1, Growth hormone secretagogue receptor type 1 (Homo sapiens, UniProt Q92847); experiment: Inverse agonist at recombinant human GHSR1a expressed in HEK293 cells assessed as decrease in IP1 accumulation after 1 hr by IP1-d2-based HTRF assay; format: functional, cell-based; conditions: read-out: EC50
Summary of the method: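 HEK293 cells stably expressing human GHSR1a were seeded on Matrigel in complete DMEM for 18–22 h at 37 °C, 5% CO2. Compound in stimulation buffer was applied for 1 h at 37 °C. IP1-d2 and Tb-cryptate were then added for 1 h at room temperature, with HTRF read at 620/665 nm. Mean of at least two independent runs in triplicate.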

Mus musculus [4] = experiment: Anti-obesity activity in C57BL/6J mouse assessed as inhibition of anamorelin-induced increase in food intake by measuring cumulative food intake at 10 mg/kg, ip pretreated for 10 mins followed by anamorelin addition and measured after 2 hrs post dose (reference value: 1.37 +/- 0.05 g); format: functional
Summary of the method: (§1)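 Male C57BL/6J mice (18–22 g at arrival), fed ad libitum. Dosed 10 mg/kg i.p. at t = 0 in 10% DMAC/6% Solutol HS 15/84% PBS, then anamorelin 30 mg/kg p.o. (0.5% CMC) at 10 min. Cumulative food intake recorded at 1, 2, 4, 8 and 24 h; n=6 per group; mean ± SEM; ANOVA with Dunnett test versus vehicle+anamorelin.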

[5] = Clearance in dog liver microsomes at 0.625 uM preincubated for 5 mins followed by NADPH addition and measured after 60 mins by LC-MS/MS analysis; format: ADME, Canis lupus familiaris, microsome; conditions: read-out: CLH
Summary of the method: (§2)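 Liver microsomes (0.625 mg/mL protein) in 50 mM potassium phosphate pH 7.4 with 0.625 µM test item, prewarmed 5 min at 37 °C. Reaction started with NADPH (5 mM solution). Samples taken at 0, 5, 15, 30 and 60 min into cold MeCN with internal standard, analysed by LC-MS/MS. Intrinsic clearance derived by the half-life approach.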

[6] = Protein binding in human plasma at 1 uM after 6 hrs by equilibrium dialysis; format: ADME, cell-free; conditions: read-out: PPB
Summary of the method: (§3)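 Compound spiked at 1.0 µM final (0.5% DMSO) into plasma. Equilibrium dialysis against DPBS pH 7.4 across a 12–14 kD membrane for 6 h at 37 °C, in triplicate. Buffer-only controls used for nonspecific binding. Unbound fraction = acceptor/donor concentration by LC-MS/MS; reported as % bound.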

Mus musculus [7] = experiment: Anti-obesity activity in C57BL/6J mouse assessed as inhibition of anamorelin-induced increase in food intake by measuring cumulative food intake at 10 mg/kg, ip pretreated for 10 mins followed by anamorelin addition and measured after 4 hrs post dose (reference value: 2.09 +/- 0.08 g); format: functional; summary of the method: as §1
[8] = Volume of distribution in rat at 3 mg/kg, iv after 24 hrs by LC-MS/MS analysis; format: ADME, organism-based; conditions: in vivo
Summary of the method: (§4)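 Rats given 3 mg/kg i.v. via tail vein, in 2% DMSO/50% of 40% HP-β-CD. EDTA plasma sampled at 0.08–24 h and analysed by LC-MS/MS, calibration range 5-5000 ng/mL.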

[9] = Half life in rat at 3 mg/kg, po via gavage by LC-MS/MS analysis; format: ADME, organism-based; conditions: in vivo
Summary of the method: (§5)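 Rats given 3 mg/kg by oral gavage as a suspension in 2% DMSO/98% of 0.5% CMC. EDTA plasma sampled at 0.25–24 h and analysed by LC-MS/MS. Bioavailability estimated against the 3 mg/kg i.v. arm.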

Mus musculus [10] = experiment: Anti-obesity activity in C57BL/6J mouse assessed as inhibition of anamorelin-induced increase in food intake by measuring cumulative food intake at 10 mg/kg, ip pretreated for 10 mins followed by anamorelin addition and measured after 24 hrs post dose (reference value: 8.31 +/- 0.2 g); format: functional; summary of the method: as §1
[11] = Tmax in rat at 3 mg/kg, po via gavage by LC-MS/MS analysis; format: ADME, organism-based; conditions: in vivo; summary of the method: as §5
[12] = Half life in rat at 3 mg/kg, iv after 24 hrs by LC-MS/MS analysis; format: ADME, organism-based; conditions: in vivo; summary of the method: as §4
[13] = Protein binding in rat plasma at 1 uM after 6 hrs by equilibrium dialysis; format: ADME, cell-free; conditions: read-out: PPB; summary of the method: as §3
Mus musculus [14] = experiment: Anti-obesity activity in C57BL/6J mouse assessed as inhibition of anamorelin-induced increase in food intake by measuring cumulative food intake at 10 mg/kg, ip pretreated for 10 mins followed by anamorelin addition and measured after 8 hrs post dose (reference value: 2.97 +/- 0.09 g); format: functional; summary of the method: as §1
Mus musculus [15] = experiment: Anti-obesity activity in C57BL/6J mouse assessed as inhibition of anamorelin-induced increase in food intake by measuring cumulative food intake at 30 mg/kg, po pretreated for 10 mins followed by anamorelin addition and measured after 8 hrs post dose (reference value: 2.97 +/- 0.09 g)
[16] = Clearance in human liver microsomes at 0.625 uM preincubated for 5 mins followed by NADPH addition and measured after 60 mins by LC-MS/MS analysis; format: ADME, microsome; conditions: read-out: CLH; summary of the method: as §2
[17] = Oral bioavailability in rat at 3 mg/kg via gavage by LC-MS/MS analysis; format: ADME, organism-based; conditions: in vivo; summary of the method: as §5
[18] = target: T1, Growth hormone secretagogue receptor type 1; experiment: Antagonist activity at recombinant human GHSR1a expressed in HEK293 cells assessed as inhibition of ghrelin-induced intracellular calcium release incubated for 20 secs and measured after 2 mins by FLIPR assay; format: functional, cell-based
Summary of the method: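 HEK293/GHSR1a cells were dye-loaded for 30-60 min. Compounds and 10 nM ghrelin were added at t = 20 s, with a 15 min compound preincubation described. Calcium response was read for 2 min. IC50 was taken from dose-response fits of the reduction in ghrelin response; mean of at least two independent runs done in triplicate.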

[19] = Protein binding in dog plasma at 1 uM after 6 hrs by equilibrium dialysis; format: ADME, cell-free, Canis lupus familiaris; conditions: read-out: PPB; summary of the method: as §3
[20] = Clearance in rat liver microsomes at 0.625 uM preincubated for 5 mins followed by NADPH addition and measured after 60 mins by LC-MS/MS analysis; format: ADME, microsome; conditions: read-out: CLH; summary of the method: as §2
Mus musculus [21] = experiment: Anti-obesity activity in C57BL/6J mouse assessed as inhibition of anamorelin-induced increase in food intake by measuring cumulative food intake at 30 mg/kg, po pretreated for 10 mins followed by anamorelin addition and measured after 4 hrs post dose (reference value: 2.09 +/- 0.08 g)

T1 sequence (Q92847 whole entry): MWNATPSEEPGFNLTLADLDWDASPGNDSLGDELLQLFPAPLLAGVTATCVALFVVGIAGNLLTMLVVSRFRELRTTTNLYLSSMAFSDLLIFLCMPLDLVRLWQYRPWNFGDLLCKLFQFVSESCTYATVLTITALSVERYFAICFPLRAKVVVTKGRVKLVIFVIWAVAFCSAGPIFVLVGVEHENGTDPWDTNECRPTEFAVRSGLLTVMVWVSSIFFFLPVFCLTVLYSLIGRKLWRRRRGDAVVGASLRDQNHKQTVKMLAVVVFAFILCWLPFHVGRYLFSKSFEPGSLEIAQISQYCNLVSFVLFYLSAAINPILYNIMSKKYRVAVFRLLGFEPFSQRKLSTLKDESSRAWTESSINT

Kp at 2 h [1]: 1.86
EC50 [3]: 29.4 nM
microsomal CLint at 0.625 µM [5]: 52.2 µL/min/mg
fraction unbound at 6 h, 1 µM [6]: 0.0001
Vd [8]: 8.48 L/kg
half-life [9]: 15.8 h
Tmax [11]: 6.7 h
half-life [12]: 6.49 h
fraction unbound at 6 h, 1 µM [13]: 0.0001
microsomal CLint at 0.625 µM [16]: 74.7 µL/min/mg
bioavailability [17]: 27%
IC50 [18]: 68.2 nM
fraction unbound at 6 h, 1 µM [19]: 0.0001
microsomal CLint at 0.625 µM [20]: 57.8 µL/min/mg
SMILES: Cc1cc(-c2ccc3c(c2)CC[C@H]3N2CCC(N(C)C(=O)N[C@@H](C)c3ccc(C#CC4CC4)c(Cl)c3Cl)CC2)ncn1
Activity (Mus musculus [2]): 7.42 g
Activity (Mus musculus [4]): 0.56 g
Activity (Mus musculus [7]): 1.66 g
Activity (Mus musculus [10]): 7.63 g
Activity (Mus musculus [14]): 2.78 g
Activity (Mus musculus [15]): 1.8 g
Activity (Mus musculus [21]): 1.45 g
